Measured values: ChEMBL document CHEMBL2375292, “Biaryl tetrazolyl ureas as inhibitors of endocannabinoid metabolism: modulation at the N-portion and distal phenyl ring” (Eur J Med Chem, 2013)
pEC50, pIC50: −log10 of the molar value.

Key:
[1] = target: T1, Diacylglycerol lipase-alpha (Homo sapiens) (UniProt Q9Y4D2); assay: (§1) Activation of human recombinant DAGLalpha expressed in African green monkey COS7 cells assessed as increase in N-oleoylethanolamine level per mg of extracted lipid at 1 uM preincubated for 10 mins measured after 20 mins by LC-MS analysis in presence of ionomycin (reference value: 1.08 +/- 0.17 pmol); type: cell-based; conditions: COS-7
T1 sequence (whole entry): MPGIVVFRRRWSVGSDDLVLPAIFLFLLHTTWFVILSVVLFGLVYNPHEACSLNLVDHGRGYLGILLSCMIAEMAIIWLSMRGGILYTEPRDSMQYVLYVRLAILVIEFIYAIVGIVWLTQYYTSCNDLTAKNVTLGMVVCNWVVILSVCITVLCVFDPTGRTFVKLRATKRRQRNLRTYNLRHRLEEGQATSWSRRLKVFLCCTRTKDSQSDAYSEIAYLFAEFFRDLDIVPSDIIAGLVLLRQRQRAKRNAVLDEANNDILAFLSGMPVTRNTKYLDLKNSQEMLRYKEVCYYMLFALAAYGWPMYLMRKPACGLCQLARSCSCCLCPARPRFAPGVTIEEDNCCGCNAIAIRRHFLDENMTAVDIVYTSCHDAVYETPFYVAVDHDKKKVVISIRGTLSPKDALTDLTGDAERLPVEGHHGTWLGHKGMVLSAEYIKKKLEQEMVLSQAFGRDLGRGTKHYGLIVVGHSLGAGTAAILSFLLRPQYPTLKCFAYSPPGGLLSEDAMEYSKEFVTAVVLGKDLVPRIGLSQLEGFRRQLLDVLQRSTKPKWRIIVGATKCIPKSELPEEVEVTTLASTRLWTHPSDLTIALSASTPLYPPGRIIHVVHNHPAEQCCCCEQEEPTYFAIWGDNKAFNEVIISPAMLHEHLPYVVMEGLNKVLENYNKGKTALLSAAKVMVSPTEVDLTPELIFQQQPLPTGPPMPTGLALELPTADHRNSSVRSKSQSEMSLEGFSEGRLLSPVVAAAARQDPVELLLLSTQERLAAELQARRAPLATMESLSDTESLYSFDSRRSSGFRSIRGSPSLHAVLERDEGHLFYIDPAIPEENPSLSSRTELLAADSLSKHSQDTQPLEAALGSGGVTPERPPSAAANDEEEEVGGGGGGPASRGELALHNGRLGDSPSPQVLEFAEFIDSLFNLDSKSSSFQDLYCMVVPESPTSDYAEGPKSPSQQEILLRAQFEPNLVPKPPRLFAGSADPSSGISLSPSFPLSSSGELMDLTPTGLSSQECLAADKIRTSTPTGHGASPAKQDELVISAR
How it was run: (§2)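 About 10⁶ COS-7 cells overexpressing human recombinant DAGL-α per point, preincubated 10 min with test compound or not, then 20 min at 37 °C with vehicle or ionomycin 3 µM. Cells homogenized in CHCl₃/CH₃OH/Tris-HCl 50 mM pH 7.4 (2/1/1) with 5 pmol d⁸-AEA, d⁵-2-AG and d⁴-OEA as internal standards. Levels in pmol/mg lipid extracted, mean ± SD, n = 4.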

[2] = target: T2, Fatty-acid amide hydrolase 1 (Rattus norvegicus, UniProt P97612); assay: Inhibition of FAAH in rat brain membranes assessed as [14C]AEA hydrolysis to [14C]Ethanolamine after 30 mins by scintillation counting analysis; type: cell membranes
T2 sequence (P97612 whole entry): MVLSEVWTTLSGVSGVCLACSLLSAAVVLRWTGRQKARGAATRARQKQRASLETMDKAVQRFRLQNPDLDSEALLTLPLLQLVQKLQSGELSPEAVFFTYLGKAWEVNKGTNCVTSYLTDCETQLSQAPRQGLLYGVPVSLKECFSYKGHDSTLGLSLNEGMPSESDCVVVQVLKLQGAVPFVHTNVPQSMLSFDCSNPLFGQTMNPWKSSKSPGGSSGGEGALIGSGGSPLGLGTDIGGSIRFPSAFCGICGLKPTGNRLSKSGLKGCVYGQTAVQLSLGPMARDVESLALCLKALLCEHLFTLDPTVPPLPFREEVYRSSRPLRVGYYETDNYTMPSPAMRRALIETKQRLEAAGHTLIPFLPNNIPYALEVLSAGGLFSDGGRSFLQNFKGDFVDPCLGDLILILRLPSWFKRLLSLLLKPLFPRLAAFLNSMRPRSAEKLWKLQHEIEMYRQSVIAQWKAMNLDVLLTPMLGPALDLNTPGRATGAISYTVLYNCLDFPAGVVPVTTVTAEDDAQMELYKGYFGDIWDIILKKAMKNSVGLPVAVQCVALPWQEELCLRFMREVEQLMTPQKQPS
How it was run: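 Rat brain membranes were incubated with [¹⁴C]AEA in 50 mM Tris-HCl pH 9 for 30 min at 37 °C. Released [¹⁴C]ethanolamine in the aqueous phase was counted by scintillation after CHCl₃/CH₃OH 2/1 extraction. IC50 was the concentration giving 50% inhibition.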

Monoglyceride lipase = target: T3, Monoglyceride lipase (Homo sapiens, UniProt Q99685); assay: Inhibition of MAGL (unknown origin) expressed in African green monkey COS7 cell cytosolic fraction assessed as [3H]2-AG hydrolysis to [3H]arachidonic acid after 20 mins by beta counting analysis; set-up: species or system COS-7
T3 sequence (Q99685 whole entry): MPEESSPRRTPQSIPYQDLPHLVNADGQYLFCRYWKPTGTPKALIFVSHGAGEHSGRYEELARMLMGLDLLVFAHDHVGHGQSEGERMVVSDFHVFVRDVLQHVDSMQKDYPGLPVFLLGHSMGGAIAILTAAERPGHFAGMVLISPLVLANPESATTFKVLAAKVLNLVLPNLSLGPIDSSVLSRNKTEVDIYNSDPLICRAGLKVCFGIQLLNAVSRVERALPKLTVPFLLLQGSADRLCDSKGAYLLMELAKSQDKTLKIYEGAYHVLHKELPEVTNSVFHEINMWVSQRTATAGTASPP

[3] = target: T4, Transient receptor potential cation channel subfamily A member 1 (Rattus norvegicus, UniProt Q6RI86); assay: Antagonist activity at rat TRPA1 receptor expressed in HEK293 cells assessed as inhibition of allyl isothiocyanate-induced intracellular Ca2+ elevation incubated for 5 mins prior to allyl isothiocyanate-stimulation by spectrofluorimetric analysis; type: cell-based
T4 sequence (Q6RI86 whole entry): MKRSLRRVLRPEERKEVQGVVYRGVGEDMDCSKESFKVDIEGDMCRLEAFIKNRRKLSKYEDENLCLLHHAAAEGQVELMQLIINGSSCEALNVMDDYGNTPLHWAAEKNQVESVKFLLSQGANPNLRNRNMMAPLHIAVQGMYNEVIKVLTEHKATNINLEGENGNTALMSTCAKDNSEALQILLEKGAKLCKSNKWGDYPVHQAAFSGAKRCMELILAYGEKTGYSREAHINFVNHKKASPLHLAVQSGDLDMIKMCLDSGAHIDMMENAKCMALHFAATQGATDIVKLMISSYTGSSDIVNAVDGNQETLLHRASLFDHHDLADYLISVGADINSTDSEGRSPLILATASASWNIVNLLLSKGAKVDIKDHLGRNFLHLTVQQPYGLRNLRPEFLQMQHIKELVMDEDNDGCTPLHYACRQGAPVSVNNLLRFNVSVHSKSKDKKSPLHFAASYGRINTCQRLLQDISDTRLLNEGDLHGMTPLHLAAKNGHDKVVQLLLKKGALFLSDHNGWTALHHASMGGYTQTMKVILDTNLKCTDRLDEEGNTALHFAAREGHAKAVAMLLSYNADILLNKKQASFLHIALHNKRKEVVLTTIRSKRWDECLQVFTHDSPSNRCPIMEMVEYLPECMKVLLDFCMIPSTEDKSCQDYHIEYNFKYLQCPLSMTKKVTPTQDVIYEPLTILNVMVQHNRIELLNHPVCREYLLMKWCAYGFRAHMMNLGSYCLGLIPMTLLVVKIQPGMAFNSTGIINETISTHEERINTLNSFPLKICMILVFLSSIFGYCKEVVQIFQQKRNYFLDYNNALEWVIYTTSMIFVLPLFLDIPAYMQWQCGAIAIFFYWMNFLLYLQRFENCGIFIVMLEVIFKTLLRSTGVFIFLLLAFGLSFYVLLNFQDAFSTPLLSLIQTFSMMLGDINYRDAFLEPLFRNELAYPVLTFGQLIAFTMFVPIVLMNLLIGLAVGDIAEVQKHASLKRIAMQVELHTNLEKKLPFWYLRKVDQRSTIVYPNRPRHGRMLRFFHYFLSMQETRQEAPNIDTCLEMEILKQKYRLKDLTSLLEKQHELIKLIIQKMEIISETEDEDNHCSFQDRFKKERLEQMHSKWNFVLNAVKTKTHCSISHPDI
How it was run: (§3)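 Fluo-4-loaded HEK293 cells stably expressing human TRPV1 or rat TRPA1, in Tyrode's buffer pH 7.4, received test compound in the cuvette 5 min before agonist: capsaicin 0.1 µM for TRPV1, AITC 100 µM for TRPA1. The [Ca²⁺]i rise with agonist alone was set to 100%. IC50 came from a variable-slope sigmoidal fit. Untransfected-cell signal was subtracted.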

[4] = target: T5, Transient receptor potential cation channel subfamily V member 1 (Homo sapiens, UniProt Q8NER1); assay: Agonist activity at human TRPV1 receptor expressed in HEK293 cells assessed as increase in intracellular Ca2+ concentration by spectrofluorimetric analysis relative to ionomycin; type: cell-based
T5 sequence (Q8NER1 whole entry): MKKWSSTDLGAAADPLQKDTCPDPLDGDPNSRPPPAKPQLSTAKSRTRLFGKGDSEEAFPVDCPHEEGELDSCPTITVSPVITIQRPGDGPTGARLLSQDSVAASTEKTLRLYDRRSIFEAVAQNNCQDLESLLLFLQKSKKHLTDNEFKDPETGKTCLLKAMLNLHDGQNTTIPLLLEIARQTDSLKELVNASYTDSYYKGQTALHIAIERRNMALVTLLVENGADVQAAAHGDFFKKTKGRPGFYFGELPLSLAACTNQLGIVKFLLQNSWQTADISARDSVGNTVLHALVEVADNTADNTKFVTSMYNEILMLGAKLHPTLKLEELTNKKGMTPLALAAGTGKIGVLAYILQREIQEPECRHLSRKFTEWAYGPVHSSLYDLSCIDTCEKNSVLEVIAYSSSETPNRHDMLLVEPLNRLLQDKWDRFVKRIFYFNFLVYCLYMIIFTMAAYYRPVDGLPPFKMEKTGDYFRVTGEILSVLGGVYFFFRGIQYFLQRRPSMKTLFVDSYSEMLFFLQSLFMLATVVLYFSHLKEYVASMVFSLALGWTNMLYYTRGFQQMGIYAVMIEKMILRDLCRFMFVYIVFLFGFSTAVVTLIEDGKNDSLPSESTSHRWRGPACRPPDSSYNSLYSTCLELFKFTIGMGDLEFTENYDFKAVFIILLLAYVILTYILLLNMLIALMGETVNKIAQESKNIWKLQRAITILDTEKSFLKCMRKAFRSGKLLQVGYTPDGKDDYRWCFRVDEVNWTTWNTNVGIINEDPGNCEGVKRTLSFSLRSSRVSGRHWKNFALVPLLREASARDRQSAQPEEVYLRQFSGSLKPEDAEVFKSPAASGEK
How it was run: (§4)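 HEK293 cells stably transfected with human TRPV1 or rat TRPA1 cDNA (pcDNA3, G-418 selection) were loaded 1 h at room temperature with Fluo-4-AM, washed and suspended in Tyrode's buffer pH 7.4. [Ca²⁺]i was read by stirred-cuvette spectrofluorimetry before and after adding test compound at various concentrations. Signal from untransfected cells was subtracted. Efficacy was taken as percent of ionomycin (4 µM) for TRPV1 and percent of allyl isothiocyanate (100 µM) for TRPA1; EC50 was also derived.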

[5] = target: T5, Transient receptor potential cation channel subfamily V member 1; assay: Antagonist activity at human TRPV1 receptor expressed in HEK293 cells assessed as inhibition of capsaicin-induced intracellular Ca2+ elevation incubated for 5 mins prior to capsaicin-stimulation by spectrofluorimetric analysis; type: cell-based; how it was run: as §3
[6] = target: Transient receptor potential cation channel subfamily A member 1 (Rattus norvegicus) (UniProt Q6RI86); assay: Agonist activity at rat TRPA1 receptor expressed in HEK293 cells assessed as increase in intracellular Ca2+ concentration by spectrofluorimetric analysis relative to allyl isothiocyanate; type: cell-based; how it was run: as §4
Sequence of Transient receptor potential cation channel subfamily A member 1 (Rattus norvegicus) (Q6RI86 whole entry): as the sequence (Q6RI86 whole entry) above

[7] = target: T1, Diacylglycerol lipase-alpha (Homo sapiens); assay: Activation of human recombinant DAGLalpha expressed in African green monkey COS7 cells assessed as increase in anandamide level per mg of extracted lipid at 1 uM preincubated for 10 mins measured after 20 mins by LC-MS analysis in presence of ionomycin (reference value: 0.16 +/- 004 pmol); type: cell-based; conditions: COS-7; how it was run: as §2
[8] = target: T1, Diacylglycerol lipase-alpha (Homo sapiens); assay: as §1, with “2-arachidonoylglycerol” for “N-oleoylethanolamine”, “2.82” for “1.08”, “0.75” for “0.17”; type: cell-based; conditions: COS-7; how it was run: as §2
[9] = target: T4, Transient receptor potential cation channel subfamily A member 1; assay: Agonist activity at rat TRPA1 receptor expressed in HEK293 cells assessed as increase in intracellular Ca2+ concentration by spectrofluorimetric analysis; type: cell-based; how it was run: as §4
[10] = target: TRPA1 (Rattus norvegicus); assay: Agonist activity at GDH-tagged rat TRPA1 receptor expressed in HEK293F cells assessed as increase in intracellular Ca2+ concentration by Fluo-4 spectrofluorimetric assay
[11] = target: T5, Transient receptor potential cation channel subfamily V member 1; assay: Agonist activity at human TRPV1 receptor expressed in HEK293 cells assessed as increase in intracellular Ca2+ concentration by spectrofluorimetric analysis; type: cell-based; how it was run: as §4
[12] = Selectivity ratio of IC50 for FAAH in rat brain membranes to IC50 for MAGL (unknown origin); type: cell membranes
[13] = target: T1, Diacylglycerol lipase-alpha (Homo sapiens); assay: Activation of human recombinant DAGLalpha expressed in African green monkey COS7 cells assessed as increase in 2-arachidonoylglycerol level per mg of extracted lipid at 3 uM preincubated for 10 mins measured after 20 mins by LC-MS analysis (reference value: 2.82 +/- 0.75 pmol); type: cell-based; conditions: COS-7
How it was run: (§5)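 About 10⁶ COS-7 cells overexpressing human recombinant DAGL-α per data point. Cells were preincubated 10 min with compound, then incubated 20 min at 37 °C with vehicle or ionomycin 3 µM. They were then homogenized in CHCl₃/CH₃OH/Tris-HCl 50 mM pH 7.4 (2/1/1) containing 5 pmol each of d⁸-AEA, d⁵-2-AG and d⁴-OEA as internal standards. Results in pmol/mg lipid extracted, means ± SD, n = 4.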

[14] = target: T1, Diacylglycerol lipase-alpha (Homo sapiens); assay: Activation of human recombinant DAGLalpha expressed in African green monkey COS7 cells assessed as increase in N-oleoylethanolamine level per mg of extracted lipid at 3 uM preincubated for 10 mins measured after 20 mins by LC-MS analysis (reference value: 1.08 +/- 0.17 pmol); type: cell-based; conditions: COS-7; how it was run: as §5
[15] = target: T1, Diacylglycerol lipase-alpha (Homo sapiens); assay: Activation of human recombinant DAGLalpha expressed in African green monkey COS7 cells assessed as increase in anandamide level per mg of extracted lipid at 3 uM preincubated for 10 mins measured after 20 mins by LC-MS analysis (reference value: 0.16 +/- 004 pmol); type: cell-based; conditions: COS-7; how it was run: as §5

Activity [1] | pIC50 [2] | pIC50 (Monoglyceride lipase) | pIC50 [3] | Efficacy [4] | pIC50 [5] | Efficacy [6] | Activity [7] | Activity [8] | pEC50 [9] | pEC50 [10] | pEC50 [11] | Ratio IC50 [12] | Structure (SMILES) | Activity [13] | Activity [14] | Activity [15]
7.25 pmol | 7.92 | 8.00 | 4.00 | < 10% | < 4.00 | < 10% | 0.41 pmol | 413 pmol | – | – | – | – | CN(C)C(=O)n1nnc(Cc2ccc(-c3cccc(O)c3)cc2)n1 | – | – | –
– | 7.02 | – | 4.81 | 33.6% | 5.04 | 45.2% | – | – | 6.82 | 6.82 | 6.60 | – | CN(C(=O)n1nnc(Cc2ccc(-c3ccccc3)cc2)n1)C1CCCCC1 | – | – | –
– | 8.01 | < 6.00 | 4.39 | < 10% | < 4.00 | 233% | – | – | 4.48 | – | – | 39 | Cc1cccc(-c2ccc(Cc3nnnn3C(=O)N(C)C)cc2)c1 | – | – | –
– | – | – | – | – | – | – | – | – | – | – | – | – | C[C@H](CCC(=O)O)C[C@H](C)C[C@H](C)C(=O)/C=C(\O)[C@H](C)C[C@H](C)C/C=C/[C@@H](C)[C@@H](O)[C@@H](C)[C@@H](O)C[C@@H]1CC[C@@](C)([C@H]2CC[C@@](C)([C@@H](C)O)O2)O1 | 15.7 pmol | 3.99 pmol | 0.37 pmol
